Experimental data reported in ChEMBL document CHEMBL1687765, “NagZ inactivation prevents and reverts beta-lactam resistance, driven by AmpD and PBP 4 mutations, in Pseudomonas aeruginosa” (2010).
Converted amounts (≈) assume the structure as drawn. The source made the active and inactive calls. No cut-off for these calls is given here.

What was measured:
Pseudomonas aeruginosa [1] = test: Antimicrobial activity against Pseudomonas aeruginosa PAO1 by broth microdilution method; format: functional
Method in brief: (§1)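 Broth microdilution MICs of ceftazidime, aztreonam and piperacillin in 100 μl cation-adjusted Mueller-Hinton broth, with or without NagZ inhibitor PUGNAc at 0.5 mM or 5 mM; measurements in triplicate.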

Pseudomonas aeruginosa [2] = test: Antimicrobial activity against ampD::lox gene-deficient Pseudomonas aeruginosa PAO1 by broth microdilution method; format: functional; method in brief: as §1
Pseudomonas aeruginosa [3] = test: Antimicrobial activity against dacB::lox gene-deficient Pseudomonas aeruginosa PAO1 by broth microdilution method; format: functional; method in brief: as §1
Pseudomonas aeruginosa [4] = test: Antimicrobial activity against ampD::lox gene-deficient Pseudomonas aeruginosa PAO1 harboring dacB gene by broth microdilution method; format: functional; method in brief: as §1
Pseudomonas aeruginosa [5] = test: Antimicrobial activity against Pseudomonas aeruginosa PAO1 by broth microdilution method in presence of 0.5 mM NagZ inhibitor PUGNAc; format: functional; method in brief: as §1
Pseudomonas aeruginosa [6] = test: Antimicrobial activity against ampD::lox gene-deficient Pseudomonas aeruginosa PAO1 by broth microdilution method in presence of 0.5 mM NagZ inhibitor PUGNAc; format: functional; method in brief: as §1
Pseudomonas aeruginosa [7] = test: Antimicrobial activity against dacB::lox gene-deficient Pseudomonas aeruginosa PAO1 by broth microdilution method in presence of 0.5 mM NagZ inhibitor PUGNAc; format: functional; method in brief: as §1
Pseudomonas aeruginosa [8] = test: Antimicrobial activity against ampD::lox gene-deficient Pseudomonas aeruginosa PAO1 harboring dacB gene by broth microdilution method in presence of 0.5 mM NagZ inhibitor PUGNAc; format: functional
Method in brief: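 MICs of ceftazidime, aztreonam and piperacillin determined by broth microdilution in cation-adjusted Mueller-Hinton broth, with 0.5 mM of the N-acetyl-β-glucosaminidase (NagZ) inhibitor PUGNAc added alongside the β-lactam and untreated controls run in parallel; all measurements performed in triplicate.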

Pseudomonas aeruginosa [9] = test: Antimicrobial activity against Pseudomonas aeruginosa PAO1 by broth microdilution method in presence of 5 mM NagZ inhibitor PUGNAc; format: functional; method in brief: as §1
Pseudomonas aeruginosa [10] = test: Antimicrobial activity against ampD::lox gene-deficient Pseudomonas aeruginosa PAO1 by broth microdilution method in presence of 5 mM NagZ inhibitor PUGNAc; format: functional; method in brief: as §1
Pseudomonas aeruginosa [11] = test: Antimicrobial activity against dacB::lox gene-deficient Pseudomonas aeruginosa PAO1 by broth microdilution method in presence of 5 mM NagZ inhibitor PUGNAc; format: functional; method in brief: as §1
Pseudomonas aeruginosa [12] = test: Antimicrobial activity against ampD::lox gene-deficient Pseudomonas aeruginosa PAO1 harboring dacB gene by broth microdilution method in presence of 5 mM NagZ inhibitor PUGNAc; format: functional; method in brief: as §1
Pseudomonas aeruginosa [13] = test: Antimicrobial activity against nagZ::lox gene-deficient Pseudomonas aeruginosa PAO1 by Etest method; format: functional
Method in brief: (§2)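 MICs read from Etest strips on Mueller-Hinton agar per manufacturer's instructions; agents ceftazidime, cefepime, aztreonam, piperacillin, piperacillin-tazobactam, imipenem and meropenem.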

Pseudomonas aeruginosa [14] = test: Antimicrobial activity against ampD::lox gene-deficient Pseudomonas aeruginosa PAO1 by Etest method; format: functional; method in brief: as §2
Pseudomonas aeruginosa [15] = test: Antimicrobial activity against dacB::lox gene-deficient Pseudomonas aeruginosa PAO1 by Etest method; format: functional; method in brief: as §2
Pseudomonas aeruginosa [16] = test: Antimicrobial activity against ampD::lox gene-deficient Pseudomonas aeruginosa PAO1 harboring dacB gene by Etest method; format: functional; method in brief: as §2
Pseudomonas aeruginosa [17] = test: Antimicrobial activity against ampD::lox, ampDh2::lox and ampDh3::lox gene-deficient Pseudomonas aeruginosa PAO1 by Etest method; format: functional
Method in brief: (§3)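 Etest strips on Mueller-Hinton agar, read per manufacturer's recommendations; P. aeruginosa PAO1 triple mutant deficient in ampD, ampDh2 and ampDh3 (lox deletions). Agents tested by Etest: ceftazidime, cefepime, aztreonam, piperacillin, piperacillin-tazobactam, imipenem, meropenem.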

Pseudomonas aeruginosa [18] = test: Antimicrobial activity against ampD::lox, ampDh2::lox,ampDh3::lox and nagZ::lox gene-deficient Pseudomonas aeruginosa PAO1 by Etest method; format: functional; method in brief: as §2
Pseudomonas aeruginosa [19] = test: Antimicrobial activity against ampR::lox gene-deficient Pseudomonas aeruginosa PAO1 by Etest method; format: functional; method in brief: as §2
Pseudomonas aeruginosa [20] = test: Antimicrobial activity against ampC::lox gene-deficient Pseudomonas aeruginosa PAO1 by Etest method; format: functional; method in brief: as §2
Pseudomonas aeruginosa [21] = test: Antimicrobial activity against Pseudomonas aeruginosa PAO1 by Etest method; format: functional; method in brief: as §2
Pseudomonas aeruginosa [22] = test: Antimicrobial activity against ampD::lox and nagZ::lox gene-deficient Pseudomonas aeruginosa PAO1 by Etest method; format: functional; method in brief: as §2
Pseudomonas aeruginosa [23] = test: Antimicrobial activity against ampD::lox and nagZ::lox gene-deficient Pseudomonas aeruginosa PAO1 harboring dacB gene by Etest method; format: functional; method in brief: as §2
Pseudomonas aeruginosa [24] = test: Antimicrobial activity against Pseudomonas aeruginosa PAO1 at 1 ug/ml; format: functional, organism-based
Method in brief: (§4)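 Population analysis: serial dilutions of overnight MH broth cultures plated on MH agar with 0, 0.5, 1, 2, 4, 8 or 16 μg/ml ceftazidime; colonies counted after 24 h as CFU at each concentration; triplicate, mean ± standard deviation.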

Pseudomonas aeruginosa [25] = test: Antimicrobial activity against nagZ::lox gene-deficient Pseudomonas aeruginosa PAO1 at 1 ug/ml; format: functional, organism-based; method in brief: as §4
Pseudomonas aeruginosa [26] = test: Antimicrobial activity against dacB::lox and nagZ::lox gene-deficient Pseudomonas aeruginosa PAO1 by Etest method; format: functional; method in brief: as §2
Pseudomonas aeruginosa [27] = test: Antimicrobial activity against Pseudomonas aeruginosa PAO1 by Etest method in presence of beta-lactamase inhibitor Tazobactam; format: functional; method in brief: as §2
Pseudomonas aeruginosa [28] = test: Antimicrobial activity against nagZ::lox gene-deficient Pseudomonas aeruginosa PAO1 by Etest method in presence of beta-lactamase inhibitor Tazobactam; format: functional; method in brief: as §2
Pseudomonas aeruginosa [29] = test: Antimicrobial activity against ampD::lox gene-deficient Pseudomonas aeruginosa PAO1 by Etest method in presence of beta-lactamase inhibitor Tazobactam; format: functional; method in brief: as §2
Pseudomonas aeruginosa [30] = test: Antimicrobial activity against ampD::lox and nagZ::lox gene-deficient Pseudomonas aeruginosa PAO1 by Etest method in presence of beta-lactamase inhibitor Tazobactam; format: functional
Method in brief: (§5)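 MICs on Mueller-Hinton agar by Etest strips (piperacillin-tazobactam among the agents tested), per manufacturer's instructions.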

Pseudomonas aeruginosa [31] = test: Antimicrobial activity against dacB::lox gene-deficient Pseudomonas aeruginosa PAO1 by Etest method in presence of beta-lactamase inhibitor Tazobactam; format: functional; method in brief: as §2
Pseudomonas aeruginosa [32] = test: Antimicrobial activity against dacB::lox and nagZ::lox gene-deficient Pseudomonas aeruginosa PAO1 by Etest method in presence of beta-lactamase inhibitor Tazobactam; format: functional; method in brief: as §5
Pseudomonas aeruginosa [33] = test: Antimicrobial activity against ampD::lox and nagZ::lox gene-deficient Pseudomonas aeruginosa PAO1 harboring dacB gene by Etest method in presence of beta-lactamase inhibitor Tazobactam; format: functional; method in brief: as §2
Pseudomonas aeruginosa [34] = test: Antimicrobial activity against ampD::lox, ampDh2::lox and ampDh3::lox gene-deficient Pseudomonas aeruginosa PAO1 by Etest method in presence of beta-lactamase inhibitor Tazobactam; format: functional; method in brief: as §3
Pseudomonas aeruginosa [35] = test: Antimicrobial activity against ampD::lox, ampDh2::lox,ampDh3::lox and nagZ::lox gene-deficient Pseudomonas aeruginosa PAO1 by Etest method in presence of beta-lactamase inhibitor Tazobactam; format: functional; method in brief: as §5
Pseudomonas aeruginosa [36] = test: Antimicrobial activity against ampR::lox gene-deficient Pseudomonas aeruginosa PAO1 by Etest method in presence of beta-lactamase inhibitor Tazobactam; format: functional; method in brief: as §2
Pseudomonas aeruginosa [37] = test: Antimicrobial activity against ampC::lox gene-deficient Pseudomonas aeruginosa PAO1 by Etest method in presence of beta-lactamase inhibitor Tazobactam; format: functional; method in brief: as §2

Structure (SMILES)	MIC (Pseudomonas aeruginosa [1])	MIC (Pseudomonas aeruginosa [2])	MIC (Pseudomonas aeruginosa [3])	MIC (Pseudomonas aeruginosa [4])	MIC (Pseudomonas aeruginosa [5])	MIC (Pseudomonas aeruginosa [6])	MIC (Pseudomonas aeruginosa [7])	MIC (Pseudomonas aeruginosa [8])	MIC (Pseudomonas aeruginosa [9])	MIC (Pseudomonas aeruginosa [13])	MIC (Pseudomonas aeruginosa [14])	MIC (Pseudomonas aeruginosa [15])	MIC (Pseudomonas aeruginosa [16])	MIC (Pseudomonas aeruginosa [17])	MIC (Pseudomonas aeruginosa [18])	MIC (Pseudomonas aeruginosa [19])	MIC (Pseudomonas aeruginosa [20])	MIC (Pseudomonas aeruginosa [21])	MIC (Pseudomonas aeruginosa [22])	MIC (Pseudomonas aeruginosa [23])	also measured
C[C@H]1[C@H](NC(=O)/C(=N\OC(C)(C)C(=O)O)c2csc(N)n2)C(=O)N1S(=O)(=O)O [AZTREONAM]	3 µg/mL (≈ 6.89 µM)	6 µg/mL (≈ 13.8 µM)	12 µg/mL (≈ 27.6 µM)	32 µg/mL (≈ 73.5 µM)	3 µg/mL	3 µg/mL	4 µg/mL	32 µg/mL	3 µg/mL	4 µg/mL (≈ 9.19 µM)	12 µg/mL (≈ 27.6 µM)	24 µg/mL (≈ 55.1 µM)	64 µg/mL (≈ 147 µM)	32 µg/mL (≈ 73.5 µM)	8 µg/mL (≈ 18.4 µM)	4 µg/mL (≈ 9.19 µM)	2 µg/mL (≈ 4.59 µM)	–	–	–	MIC (Pseudomonas aeruginosa [10]): 3 µg/mL; MIC (Pseudomonas aeruginosa [11]): 3 µg/mL; MIC (Pseudomonas aeruginosa [12]): 24 µg/mL
CO/N=C(\C(=O)N[C@@H]1C(=O)N2C(C(=O)[O-])=C(C[N+]3(C)CCCC3)CS[C@H]12)c1csc(N)n1 [CEFEPIME]	–	–	–	–	–	–	–	–	–	1.5 µg/mL (≈ 3.12 µM)	–	12 µg/mL (≈ 25 µM)	48 µg/mL (≈ 99.9 µM)	–	3 µg/mL (≈ 6.24 µM)	2 µg/mL (≈ 4.16 µM)	1 µg/mL (≈ 2.08 µM)	1.5 µg/mL (≈ 3.12 µM)	1.5 µg/mL (≈ 3.12 µM)	3 µg/mL (≈ 6.24 µM)	–
CC(C)(O/N=C(\C(=O)N[C@@H]1C(=O)N2C(C(=O)[O-])=C(C[n+]3ccccc3)CS[C@H]12)c1csc(N)n1)C(=O)O [CEFTAZIDIME]	2 µg/mL (≈ 3.66 µM)	8 µg/mL (≈ 14.6 µM)	24 µg/mL (≈ 43.9 µM)	96 µg/mL (≈ 176 µM)	2 µg/mL	4 µg/mL	8 µg/mL	64 µg/mL	2 µg/mL	1 µg/mL (≈ 1.83 µM)	8 µg/mL (≈ 14.6 µM)	24 µg/mL (≈ 43.9 µM)	96 µg/mL (≈ 176 µM)	32 µg/mL (≈ 58.5 µM)	3 µg/mL (≈ 5.49 µM)	2 µg/mL (≈ 3.66 µM)	1 µg/mL (≈ 1.83 µM)	1.5 µg/mL (≈ 2.74 µM)	2 µg/mL (≈ 3.66 µM)	4 µg/mL (≈ 7.32 µM)	MIC (Pseudomonas aeruginosa [10]): 4 µg/mL; MIC (Pseudomonas aeruginosa [11]): 6 µg/mL; MIC (Pseudomonas aeruginosa [12]): 64 µg/mL; Activity (Pseudomonas aeruginosa [24]): Active; Activity (Pseudomonas aeruginosa [25]): Active
C[C@@H](O)[C@H]1C(=O)N2C(C(=O)O)=C(SCCNC=N)C[C@H]12 [IMIPENEM ANHYDROUS]	–	–	–	–	–	–	–	–	–	1 µg/mL (≈ 3.34 µM)	2 µg/mL (≈ 6.68 µM)	2 µg/mL (≈ 6.68 µM)	2 µg/mL (≈ 6.68 µM)	2 µg/mL (≈ 6.68 µM)	1.5 µg/mL (≈ 5.01 µM)	0.5 µg/mL (≈ 1.67 µM)	0.5 µg/mL (≈ 1.67 µM)	2 µg/mL (≈ 6.68 µM)	1 µg/mL (≈ 3.34 µM)	1 µg/mL (≈ 3.34 µM)	–
C[C@@H](O)[C@H]1C(=O)N2C(C(=O)O)=C(S[C@@H]3CN[C@H](C(=O)N(C)C)C3)[C@H](C)[C@H]12 [MEROPENEM]	–	–	–	–	–	–	–	–	–	0.38 µg/mL (≈ 0.991 µM)	1 µg/mL (≈ 2.61 µM)	0.5 µg/mL (≈ 1.3 µM)	1.5 µg/mL (≈ 3.91 µM)	1 µg/mL (≈ 2.61 µM)	1 µg/mL (≈ 2.61 µM)	0.25 µg/mL (≈ 0.652 µM)	0.25 µg/mL (≈ 0.652 µM)	0.38 µg/mL (≈ 0.991 µM)	0.5 µg/mL (≈ 1.3 µM)	0.5 µg/mL (≈ 1.3 µM)	MIC (Pseudomonas aeruginosa [26]): 0.38 µg/mL (≈ 0.991 µM)
CCN1CCN(C(=O)N[C@@H](C(=O)N[C@@H]2C(=O)N3[C@@H]2SC(C)(C)[C@@H]3C(=O)O)c2ccccc2)C(=O)C1=O [PIPERACILLIN]	4 µg/mL (≈ 7.73 µM)	48 µg/mL (≈ 92.7 µM)	64 µg/mL (≈ 124 µM)	384 µg/mL (≈ 742 µM)	4 µg/mL	24 µg/mL	32 µg/mL	256 µg/mL	4 µg/mL	–	–	–	–	–	–	–	–	–	–	–	MIC (Pseudomonas aeruginosa [10]): 24 µg/mL; MIC (Pseudomonas aeruginosa [11]): 24 µg/mL; MIC (Pseudomonas aeruginosa [12]): 256 µg/mL; MIC (Pseudomonas aeruginosa [27]): 2 µg/mL; MIC (Pseudomonas aeruginosa [28]): 2 µg/mL; MIC (Pseudomonas aeruginosa [29]): 32 µg/mL; MIC (Pseudomonas aeruginosa [30]): 3 µg/mL; MIC (Pseudomonas aeruginosa [31]): 64 µg/mL; MIC (Pseudomonas aeruginosa [32]): 3 µg/mL; MIC (Pseudomonas aeruginosa [33]): 16 µg/mL; MIC (Pseudomonas aeruginosa [34]): > 256 µg/mL; MIC (Pseudomonas aeruginosa [35]): 8 µg/mL; MIC (Pseudomonas aeruginosa [36]): 4 µg/mL; MIC (Pseudomonas aeruginosa [37]): 2 µg/mL
